Among the data in ChEMBL document CHEMBL1126988, “Quinolone antibacterials containing the new 7-[3-(1-aminoethyl)-1- pyrrolidinyl] side chain: the effects of the 1-aminoethyl moiety and its stereochemical configurations on potency and in vivo efficacy” (J Med Chem, 1993) are MIC, ED50 and PD50 values, retold here.

What all share (type): functional
In assay [1] the test system is Escherichia coli. The assay can be described thus: Antibacterial activity in vitro against Escherichia coli Vogel. The gist of the method:
(§1)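 Standard microtitration broth assay against a panel of 10 Gram-positive and Gram-negative organisms. MIC read in µg/mL and averaged over multiple experiments.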

The subject of assay [2] is Escherichia coli. The assay can be described thus: Antibacterial activity against Escherichia coli Vogel after oral administration in mouse. The following applies: for ED50: Escherichia coli, po, read-out: PD50.
In assay [3] the test system is Escherichia coli. Kind of assay: Antibacterial activity against Escherichia coli Vogel after subcutaneous administration in mouse. The note with it: for ED50: Escherichia coli, sc, read-out: PD50.
The test system of the next assay is Enterobacter cloacae. Kind of assay: Minimum inhibitory concentration in vitro against Enterobacter cloacae MA 2646.
Another assay relates to Enterococcus faecalis. Kind of assay: Minimum inhibitory concentration was evaluated in vitro against Enterococcus faecalis MGH-2. In short, it runs like this:
as §1

In a further assay the test system is Klebsiella pneumoniae. Kind of assay: Minimum inhibitory concentration was evaluated in vitro against Klebsiella pneumoniae MGH2. The gist of the method:
as §1

For another assay, the system named is Providencia rettgeri. Kind of assay: Minimum inhibitory concentration was evaluated in vitro against Providencia rettgeri M1771. The gist of the method:
as §1

The subject of a further assay is Pseudomonas aeruginosa. The assay can be described thus: Minimum inhibitory concentration was evaluated in vitro against Pseudomonas aeruginosa UI-18. The gist of the method:
as §1

In assay [4] the test system is Staphylococcus aureus. Kind of assay: Minimum inhibitory concentration was evaluated in vitro against Staphylococcus aureus H 228. The gist of the method: as §1
For assay [5], the system named is Staphylococcus aureus. Kind of assay: Minimum inhibitory concentration was evaluated in vitro against Staphylococcus aureus UC 76. The gist of the method: as §1
The next assay has as its system Streptococcus pneumoniae. Kind of assay: Minimum inhibitory concentration was evaluated in vitro against Streptococcus pneumoniae SV-1. The gist of the method: as §1
The subject of assay [6] is Streptococcus pyogenes. Kind of assay: Antibacterial activity measured as mouse protection against Streptococcus pyogenes C 203 after subcutaneous administration. The note with it: for ED50: Streptococcus pyogenes, C 203, sc, read-out: PD50.
Assay [7] relates to Streptococcus pyogenes. Kind of assay: Compounds were evaluated in vivo for antibacterial activity for mouse protection against Streptococcus pyogenes C 203 after oral administration. The note with it: for ED50: Streptococcus pyogenes, C 203, po, read-out: PD50.
In assay [8] the test system is Streptococcus pyogenes. The assay can be described thus: Minimum inhibitory concentration was evaluated in vitro against Streptococcus pyogenes C 203. In short, it runs like this:
as §1

[9] abbreviates: Escherichia coli, read-out: MIC.
[10] abbreviates: Enterobacter cloacae, read-out: MIC.
Setting [11] is: Enterococcus faecalis, read-out: MIC.
Where [12] appears, read: Klebsiella pneumoniae, read-out: MIC.
[13] abbreviates: Providencia rettgeri, read-out: MIC.
[14] abbreviates: Pseudomonas aeruginosa, read-out: MIC.
Where [15] appears, read: Staphylococcus aureus, read-out: MIC.
Setting [16] is: Streptococcus pneumoniae, read-out: MIC.
Setting [17] is: Streptococcus pyogenes, read-out: MIC.

≈ marks a conversion by molar mass, not a printed value.

For orientation: MIC means the least concentration at which growth counts as inhibited. With `CCNCC1CCN(c2cc3c(c(N)c2F)c(=O)c(C(=O)O)cn3C2CC2)C1` (centres undefined), the MIC is 0.1 µg/mL (≈ 0.257 µM) with Escherichia coli [1] (setting [9]); 0.1 µg/mL (≈ 0.257 µM) in the assay with Enterobacter cloacae (setting [10]); 0.05 µg/mL (≈ 0.129 µM) in the assay with Enterococcus faecalis (setting [11]); 0.4 µg/mL (≈ 1.03 µM) in the assay on Klebsiella pneumoniae (setting [12]); 0.8 µg/mL (≈ 2.06 µM) with Providencia rettgeri (setting [13]); 1.6 µg/mL (≈ 4.12 µM) with Pseudomonas aeruginosa (setting [14]). Moreover, the MIC with Staphylococcus aureus [4] (setting [15]) was found to be 0.2 µg/mL (≈ 0.515 µM); with Staphylococcus aureus [5] (setting [15]), 0.025 µg/mL (≈ 0.0644 µM); with Streptococcus pneumoniae (setting [16]), 0.05 µg/mL (≈ 0.129 µM); in the assay on Streptococcus pyogenes [8] (setting [17]) it was 0.1 µg/mL (≈ 0.257 µM). In addition, the ED50 is 90 mg/kg in the assay on Escherichia coli [2], 3 mg/kg with Escherichia coli [3], 11 mg/kg with Streptococcus pyogenes [6] and over 100 mg/kg with Streptococcus pyogenes [7].
With `CCN[C@@H](C)[C@@H]1CCN(c2nc3c(cc2F)c(=O)c(C(=O)O)cn3C2CC2)C1`, the minimal inhibitory concentration (MIC) against Escherichia coli [1] was determined as 0.2 µg/mL (≈ 0.515 µM); with Enterobacter cloacae, 0.2 µg/mL (≈ 0.515 µM); in the assay on Enterococcus faecalis it was 0.2 µg/mL (≈ 0.515 µM); in the assay with Klebsiella pneumoniae, 0.4 µg/mL (≈ 1.03 µM); against Providencia rettgeri, 1.6 µg/mL (≈ 4.12 µM); against Pseudomonas aeruginosa it was 3.1 µg/mL (≈ 7.98 µM). Moreover, the minimal inhibitory concentration (MIC) against Staphylococcus aureus [4] turned out to be 0.2 µg/mL (≈ 0.515 µM); against Staphylococcus aureus [5], 0.1 µg/mL (≈ 0.257 µM); against Streptococcus pneumoniae it was 0.1 µg/mL (≈ 0.257 µM); against Streptococcus pyogenes [8] it was 0.4 µg/mL (≈ 1.03 µM). For the same compound, the PD50 was found to be 3 mg/kg in the assay with Escherichia coli [2], 1 mg/kg in the assay with Escherichia coli [3], 9 mg/kg with Streptococcus pyogenes [6] and 15 mg/kg in the assay on Streptococcus pyogenes [7].
Take `CC(N)C1CCN(c2c(F)cc3c(=O)c(C(=O)O)cn(C4CC4)c3c2F)C1` (racemic): the minimum inhibitory concentration (MIC) in the assay with Escherichia coli [1] (setting [9]) is 0.013 µg/mL (≈ 0.0344 µM); in the assay with Enterobacter cloacae (setting [10]) it was 0.013 µg/mL (≈ 0.0344 µM); in the assay on Enterococcus faecalis (setting [11]), 0.006 µg/mL (≈ 0.0159 µM); in the assay on Klebsiella pneumoniae (setting [12]) it was 0.013 µg/mL (≈ 0.0344 µM); in the assay with Providencia rettgeri (setting [13]), 0.025 µg/mL (≈ 0.0662 µM); with Pseudomonas aeruginosa (setting [14]), 0.4 µg/mL (≈ 1.06 µM). Besides, the MIC in the assay with Staphylococcus aureus [4] (setting [15]) amounted to 0.013 µg/mL (≈ 0.0344 µM); in the assay with Staphylococcus aureus [5] (setting [15]), 0.003 µg/mL (≈ 0.00795 µM); in the assay on Streptococcus pneumoniae (setting [16]), 0.006 µg/mL (≈ 0.0159 µM); with Streptococcus pyogenes [8] (setting [17]), 0.006 µg/mL (≈ 0.0159 µM). Also, the ED50 is 2 mg/kg in the assay on Escherichia coli [2], 0.3 mg/kg in the assay on Escherichia coli [3], 0.1 mg/kg in the assay with Streptococcus pyogenes [6] and 0.4 mg/kg with Streptococcus pyogenes [7].
`CCNCC1CCN(c2c(F)c(N)c3c(=O)c(C(=O)O)cn(C4CC4)c3c2F)C1` (centres undefined): the minimum inhibitory concentration (MIC) in the assay on Escherichia coli [1] (setting [9]) amounted to 0.05 µg/mL (≈ 0.123 µM); with Enterobacter cloacae (setting [10]), 0.05 µg/mL (≈ 0.123 µM); in the assay with Enterococcus faecalis (setting [11]) it was 0.025 µg/mL (≈ 0.0615 µM); in the assay with Klebsiella pneumoniae (setting [12]) it was 0.05 µg/mL (≈ 0.123 µM); in the assay on Providencia rettgeri (setting [13]) it was 0.1 µg/mL (≈ 0.246 µM); in the assay with Pseudomonas aeruginosa (setting [14]) it was 0.2 µg/mL (≈ 0.492 µM). For the same compound, the MIC with Staphylococcus aureus [4] (setting [15]) is 0.013 µg/mL (≈ 0.032 µM); with Staphylococcus aureus [5] (setting [15]), 0.003 µg/mL (≈ 0.00738 µM); in the assay with Streptococcus pneumoniae (setting [16]), 0.003 µg/mL (≈ 0.00738 µM); with Streptococcus pyogenes [8] (setting [17]) it was 0.013 µg/mL (≈ 0.032 µM). Moreover, the ED50 amounted to 16 mg/kg in the assay with Escherichia coli [2], 2 mg/kg with Escherichia coli [3], 3 mg/kg in the assay on Streptococcus pyogenes [6] and 5 mg/kg in the assay on Streptococcus pyogenes [7].
On to `CCNCC1CCN(c2nc3c(cc2F)c(=O)c(C(=O)O)cn3-c2ccc(F)cc2F)C1` (centres undefined), for which the minimum inhibitory concentration (MIC) in the assay with Escherichia coli [1] (setting [9]) was found to be 0.2 µg/mL (≈ 0.448 µM); with Enterobacter cloacae (setting [10]), 0.2 µg/mL (≈ 0.448 µM); in the assay with Enterococcus faecalis (setting [11]), 0.2 µg/mL (≈ 0.448 µM); in the assay on Klebsiella pneumoniae (setting [12]), 0.4 µg/mL (≈ 0.896 µM); in the assay with Providencia rettgeri (setting [13]), 0.8 µg/mL (≈ 1.79 µM); in the assay on Pseudomonas aeruginosa (setting [14]) it was 1.6 µg/mL (≈ 3.58 µM). Besides, the MIC turned out to be 0.1 µg/mL (≈ 0.224 µM) with Staphylococcus aureus [4] (setting [15]), 0.025 µg/mL (≈ 0.056 µM) in the assay on Staphylococcus aureus [5] (setting [15]), 0.1 µg/mL (≈ 0.224 µM) in the assay with Streptococcus pneumoniae (setting [16]) and 0.1 µg/mL (≈ 0.224 µM) in the assay on Streptococcus pyogenes [8] (setting [17]). Also, the ED50 in the assay on Escherichia coli [2] was found to be 6 mg/kg; with Escherichia coli [3], 4 mg/kg; with Streptococcus pyogenes [6] it was 3 mg/kg; with Streptococcus pyogenes [7], 8 mg/kg.
As to `CCNCC1CCN(c2nc3c(cc2F)c(=O)c(C(=O)O)cn3C2CC2)C1` (centres undefined), the minimum inhibitory concentration (MIC) in the assay on Escherichia coli [1] (setting [9]) came out at 0.1 µg/mL (≈ 0.267 µM); with Enterobacter cloacae (setting [10]), 0.2 µg/mL (≈ 0.534 µM); with Enterococcus faecalis (setting [11]), 0.1 µg/mL (≈ 0.267 µM); in the assay with Klebsiella pneumoniae (setting [12]), 0.2 µg/mL (≈ 0.534 µM); in the assay with Providencia rettgeri (setting [13]), 0.8 µg/mL (≈ 2.14 µM); in the assay on Pseudomonas aeruginosa (setting [14]), 0.8 µg/mL (≈ 2.14 µM). Besides, the minimal inhibitory concentration (MIC) turned out to be 0.1 µg/mL (≈ 0.267 µM) in the assay on Staphylococcus aureus [4] (setting [15]), 0.05 µg/mL (≈ 0.134 µM) in the assay on Staphylococcus aureus [5] (setting [15]), 0.1 µg/mL (≈ 0.267 µM) in the assay with Streptococcus pneumoniae (setting [16]) and 0.2 µg/mL (≈ 0.534 µM) with Streptococcus pyogenes [8] (setting [17]). Moreover, the ED50 with Escherichia coli [2] was determined as 7 mg/kg; in the assay on Escherichia coli [3], 1 mg/kg; in the assay on Streptococcus pyogenes [6], 8 mg/kg; with Streptococcus pyogenes [7], 17 mg/kg.
